{"source": "ChEMBL document CHEMBL3352317", "about": "“Protective mechanisms of acacetin against D-galactosamine and lipopolysaccharide-induced fulminant hepatic failure in mice” (J Nat Prod, 2014)", "key": {"Mus musculus [1]": {"test_system": "Mus musculus", "assay": "Hepatoprotective effect in GalN/LPS-induced ICR mouse FHF model assessed as serum TNF-alpha level at 100 mg/kg, ip administered 1 hr prior to GalN/LPS challenge measured after 6 hrs by ELISA (reference value: 78.9 +/- 14.9 pg/ml)", "assay_type": "functional", "details": "route intraperitoneal"}, "Mus musculus [2]": {"test_system": "Mus musculus", "assay": "Induction of autophagic flux in GalN/LPS-induced ICR mouse FHF model assessed as […] in Beclin-1 protein expression at 100 mg/kg, ip administered 1 hr prior to GalN/LPS challenge measured after 6 hrs by Western blotting analysis relative to control", "assay_type": "functional, organism-based", "set-up": "dose 100 mg/kg", "outline": "(§1)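 Livers from ICR mice given 100 mg/kg ip (5% DMSO−saline) 1 h before GalN 800 mg/kg/LPS 40 μg/kg, harvested at 6 h. Western blot: 20 μg liver homogenate protein (nuclear extracts for NF-κB), 10−17% SDS-PAGE, PVDF, blocked in 5% milk or BSA, primary antibody overnight at 4 °C, ECL detection; phospho versus total MAPKs; n = 8−10.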"}, "Mus musculus [3]": {"test_system": "Mus musculus", "assay": "Hepatoprotective effect in GalN/LPS-induced ICR mouse FHF model assessed as reduction in p38 phosphorylation at 100 mg/kg, ip administered 1 hr prior to GalN/LPS challenge measured after 6 hrs by Western blotting analysis relative to control", "assay_type": "functional, organism-based", "set-up": "dose 100 mg/kg", "outline": "as §1"}, "Mus musculus [4]": {"test_system": "Mus musculus", "assay": "Hepatoprotective effect in GalN/LPS-induced ICR mouse FHF model assessed as serum ALT level at 50 mg/kg, ip administered 1 hr prior to GalN/LPS challenge measured after 6 hrs by spectrophotometry (reference value: 618.4 +/- 43.7 U/L)", "assay_type": "functional", "details": "route intraperitoneal"}, "Mus musculus [5]": {"test_system": "Mus musculus", "assay": "Effect on serum TNF-alpha level in ICR mouse at 100 mg/kg, ip by ELISA (reference value: 14.1 +/- 1.1 pg/ml)", "assay_type": "ADME, organism-based", "set-up": "dose 100 mg/kg, route intraperitoneal", "details": "in vivo"}, "Mus musculus [6]": {"test_system": "Mus musculus", "assay": "Hepatoprotective effect in GalN/LPS-induced ICR mouse FHF model assessed as reduction in NF-kappaB protein expression at 100 mg/kg, ip administered 1 hr prior to GalN/LPS challenge measured after 6 hrs by Western blotting analysis relative to control", "assay_type": "functional, organism-based", "set-up": "dose 100 mg/kg", "outline": "as §1"}, "Mus musculus [7]": {"test_system": "Mus musculus", "assay": "Hepatoprotective effect in GalN/LPS-induced ICR mouse FHF model assessed as reduction in JNK phosphorylation at 100 mg/kg, ip administered 1 hr prior to GalN/LPS challenge measured after 6 hrs by Western blotting analysis relative to control", "assay_type": "functional, organism-based", "set-up": "dose 100 mg/kg", "outline": "as §1"}, "Mus musculus [8]": {"test_system": "Mus musculus", "assay": "Hepatoprotective effect in GalN/LPS-induced ICR mouse FHF model assessed as serum ALT level at 25 mg/kg, ip administered 1 hr prior to GalN/LPS challenge measured after 6 hrs by spectrophotometry (reference value: 618.4 +/- 43.7 U/L)", "assay_type": "functional", "details": "route intraperitoneal"}, "Mus musculus [9]": {"test_system": "Mus musculus", "assay": "Effect on liver histology in GalN/LPS-induced ICR mouse FHF model assessed as inhibition of multiple areas of portal inflammation at 100 mg/kg, ip administered 1 hr prior to GalN/LPS challenge measured after 6 hrs by hematoxylin/eosin staining-based assay", "assay_type": "functional, organism-based", "set-up": "dose 100 mg/kg"}, "Mus musculus [10]": {"test_system": "Mus musculus", "assay": "Induction of autophagic flux in GalN/LPS-induced ICR mouse FHF model assessed as reduction in p62 level at 100 mg/kg, ip administered 1 hr prior to GalN/LPS challenge measured after 6 hrs by Western blotting analysis relative to control", "assay_type": "functional, organism-based", "set-up": "dose 100 mg/kg", "outline": "as §1"}, "Mus musculus [11]": {"test_system": "Mus musculus", "assay": "Effect on liver histology in GalN/LPS-induced ICR mouse FHF model assessed as inhibition of increase in inflammatory cell infiltration at 100 mg/kg, ip administered 1 hr prior to GalN/LPS challenge measured after 6 hrs by hematoxylin/eosin staining-based assay", "assay_type": "functional, organism-based", "set-up": "dose 100 mg/kg"}, "Mus musculus [12]": {"test_system": "Mus musculus", "assay": "Hepatoprotective effect in GalN/LPS-induced ICR mouse FHF model assessed as serum ALT level at 100 mg/kg, ip administered 1 hr prior to GalN/LPS challenge measured after 6 hrs by spectrophotometry (reference value: 618.4 +/- 43.7 U/L)", "assay_type": "functional", "details": "route intraperitoneal"}, "Mus musculus [13]": {"test_system": "Mus musculus", "assay": "Hepatoprotective effect in GalN/LPS-induced ICR mouse FHF model assessed as serum TNF-alpha level at 100 mg/kg, ip administered 1 hr prior to GalN/LPS challenge measured after 6 hrs by ELISA (reference value: 605.8 +/- 96.8 pg/ml)", "assay_type": "functional", "details": "route intraperitoneal"}, "Mus musculus [14]": {"test_system": "Mus musculus", "assay": "Effect on liver histology in GalN/LPS-induced ICR mouse FHF model assessed as inhibition of hepatocellular necrosis at 100 mg/kg, ip administered 1 hr prior to GalN/LPS challenge measured after 6 hrs by hematoxylin/eosin staining-based assay", "assay_type": "functional, organism-based", "set-up": "dose 100 mg/kg"}, "Mus musculus [15]": {"test_system": "Mus musculus", "assay": "Effect serum ALT level in ICR mouse at 100 mg/kg, ip by spectrophotometry (reference value: 49.6 +/- 9.9 U/L)", "assay_type": "ADME, organism-based", "set-up": "dose 100 mg/kg, route intraperitoneal", "details": "in vivo"}, "Mus musculus [16]": {"test_system": "Mus musculus", "assay": "Induction of autophagic flux in GalN/LPS-induced ICR mouse FHF model assessed as increase in LC3-2 protein expression at 100 mg/kg, ip administered 1 hr prior to GalN/LPS challenge measured after 6 hrs by Western blotting analysis relative to control", "assay_type": "functional, organism-based", "set-up": "dose 100 mg/kg", "outline": "as §1"}, "Mus musculus [17]": {"test_system": "Mus musculus", "assay": "Induction of autophagic flux in GalN/LPS-induced ICR mouse FHF model assessed as increase in Atg-7 protein expression at 100 mg/kg, ip administered 1 hr prior to GalN/LPS challenge measured after 6 hrs by Western blotting analysis relative to control", "assay_type": "functional, organism-based", "set-up": "dose 100 mg/kg", "outline": "as §1"}, "Mus musculus [18]": {"test_system": "Mus musculus", "assay": "Hepatoprotective effect in GalN/LPS-induced ICR mouse FHF model assessed as survival rate at 100 mg/kg, ip administered 1 hr prior to GalN/LPS challenge measured after 24 hrs", "assay_type": "functional", "details": "route intraperitoneal", "outline": "(§2)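 Male 6-week-old ICR mice (24−26 g), fasted 18 h with water allowed. Vehicle (5% DMSO−saline) or drug suspended in it (25, 50, 100 mg/kg) given ip 1 h before ip GalN (800 mg/kg) plus LPS (40 μg/kg, E. coli O111:B4) in PBS. Survival was monitored over 24 h after the challenge. There were 10 mice per group.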"}, "Mus musculus [19]": {"test_system": "Mus musculus", "assay": "Hepatoprotective effect in GalN/LPS-induced ICR mouse FHF model assessed as reduction in ERK phosphorylation at 100 mg/kg, ip administered 1 hr prior to GalN/LPS challenge measured after 6 hrs by Western blotting analysis relative to control", "assay_type": "functional, organism-based", "set-up": "dose 100 mg/kg", "outline": "as §1"}, "Mus musculus [20]": {"test_system": "Mus musculus", "assay": "Hepatoprotective effect in ip dosed GalN/LPS-induced ICR mouse FHF model assessed as survival rate administered 1 hr prior to GalN/LPS challenge measured up to 24 hrs", "assay_type": "functional, organism-based", "outline": "as §2"}, "Hepatocyte": {"test_system": "Hepatocyte", "assay": "Hepatoprotective effect in primary hepatocytes (unknown origin)", "assay_type": "functional, cell-based"}, "Mus musculus [21]": {"test_system": "Mus musculus", "assay": "Hepatoprotective effect in GalN/LPS-induced ICR mouse FHF model assessed as reduction in TLR4 protein expression at 100 mg/kg, ip administered 1 hr prior to GalN/LPS challenge measured after 6 hrs by Western blotting analysis relative to control", "assay_type": "functional, organism-based", "set-up": "dose 100 mg/kg", "outline": "as §1"}, "Mus musculus [22]": {"test_system": "Mus musculus", "assay": "Toxicity in ICR mouse at 100 mg/kg, ip", "assay_type": "organism-based", "set-up": "dose 100 mg/kg, route intraperitoneal", "details": "in vivo"}, "Mus musculus [23]": {"test_system": "Mus musculus", "assay": "Effect on liver histology in ICR mouse at 100 mg/kg, ip after 6 hr by hematoxylin/eosin staining-based assay", "details": "in vivo"}, "Mus musculus [24]": {"test_system": "Mus musculus", "assay": "Induction of autophagic flux in GalN/LPS-induced ICR mouse FHF model assessed as increase in Atg-5 protein expression at 100 mg/kg, ip administered 1 hr prior to GalN/LPS challenge measured after 6 hrs by Western blotting analysis relative to control", "assay_type": "functional, organism-based", "set-up": "dose 100 mg/kg", "outline": "as §1"}, "Mus musculus [25]": {"test_system": "Mus musculus", "assay": "Induction of autophagic flux in GalN/LPS-induced ICR mouse FHF model assessed as increase in autophagic vacuoles at 100 mg/kg, ip administered 1 hr prior to GalN/LPS challenge measured after 6 hrs by transmission electron microscopy relative to control", "assay_type": "functional, organism-based", "set-up": "dose 100 mg/kg", "outline": "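Mice given 100 mg/kg ip 1 h before GalN (800 mg/kg)/LPS (40 μg/kg); liver fixed at 6 h in 2.5% glutaraldehyde, 1% formaldehyde, 100 mM sodium phosphate pH 7.2; ultrathin 60−70 nm sections counterstained with uranyl acetate and lead citrate, autophagic vacuoles counted by transmission electron microscopy; n = 8−10.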"}, "Mus musculus [26]": {"test_system": "Mus musculus", "assay": "Effect on serum IL-6 level in ICR mouse at 100 mg/kg, ip by ELISA (reference value: 96.7 +/- 4.9 pg/ml)", "assay_type": "ADME, organism-based", "set-up": "dose 100 mg/kg, route intraperitoneal", "details": "in vivo"}}, "note": "Activity calls are given as the source filed them. No cut-off for these calls is given here.", "data": [{"smiles": "COc1ccc(-c2cc(=O)c3c(O)cc(O)cc3o2)cc1", "note": "[ACACETIN]", "values": [{"measurement": "Activity", "setting": "Mus musculus [1]", "value": 27.4, "unit": "pg/mL"}, {"measurement": "Activity", "setting": "Mus musculus [2]", "value": "inactive"}, {"measurement": "Activity", "setting": "Mus musculus [3]", "value": "Active"}, {"measurement": "Activity", "setting": "Mus musculus [4]", "value": 395.6, "unit": "U/L"}, {"measurement": "Activity", "setting": "Mus musculus [5]", "value": 13.1, "unit": "pg/mL"}, {"measurement": "Activity", "setting": "Mus musculus [6]", "value": "Active"}, {"measurement": "Activity", "setting": "Mus musculus [7]", "value": "Active"}, {"measurement": "Activity", "setting": "Mus musculus [8]", "value": 520.1, "unit": "U/L"}, {"measurement": "Activity", "setting": "Mus musculus [9]", "value": "Active"}, {"measurement": "Activity", "setting": "Mus musculus [10]", "value": "Active"}, {"measurement": "Activity", "setting": "Mus musculus [11]", "value": "Active"}, {"measurement": "Activity", "setting": "Mus musculus [12]", "value": 361.3, "unit": "U/L"}, {"measurement": "Activity", "setting": "Mus musculus [13]", "value": 27.4, "unit": "pg/mL"}, {"measurement": "Activity", "setting": "Mus musculus [14]", "value": "Active"}, {"measurement": "Activity", "setting": "Mus musculus [15]", "value": 64.4, "unit": "U/L"}, {"measurement": "Activity", "setting": "Mus musculus [16]", "value": "Active"}, {"measurement": "Activity", "setting": "Mus musculus [17]", "value": "Active"}, {"measurement": "survival at 100 mg/kg", "setting": "Mus musculus [18]", "value": 80, "unit": "%"}, {"measurement": "Activity", "setting": "Mus musculus [19]", "value": "Active"}, {"measurement": "Survival", "setting": "Mus musculus [20]", "value": "Dose-dependent effect"}, {"measurement": "Activity", "setting": "Hepatocyte", "value": "Active"}, {"measurement": "Activity", "setting": "Mus musculus [21]", "value": "Active"}, {"measurement": "Activity", "setting": "Mus musculus [22]", "value": "Non-toxic"}, {"measurement": "Activity", "setting": "Mus musculus [23]", "value": "Non-toxic"}, {"measurement": "Activity", "setting": "Mus musculus [24]", "value": "Active"}, {"measurement": "Activity", "setting": "Mus musculus [25]", "value": "Active"}, {"measurement": "Activity", "setting": "Mus musculus [26]", "value": 131, "unit": "pg/mL"}]}]}
